Where a SMILES comes first, the peptide text is derived from it. [ ]: non-standard residue; d: D form. 1Nal = N[C@@H](Cc1cccc2ccccc12)C(=O)O; 2Nal = N[C@@H](Cc1ccc2ccccc2c1)C(=O)O
Assays:
PP1 = PP1 (Homo sapiens, UniProt P62136); assay: ALPHA assay, competition with Biotin-PDP2 for the RVxF binding site of His-PP1
Method in brief: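 Competition binding with 200 nM His-PP1 and 67 nM biotin-PDP2 in 50 mM Tris-Cl pH 7.5, 150 mM NaCl, 0.05% Tween 20, 1 mM MnCl₂, 0.1% BSA. Serial dilutions of test compound were added for 60 min at rt. Streptavidin-donor and anti-His-acceptor beads (5 μg/ml final) were then added for 90 min at rt in the dark. Excitation was 680 nm, emission 570 nm. The non-specific control used 22 nM GST(His-biotin).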

PP1 and Inhibitor 2 = PP1 and Inhibitor 2 (Homo sapiens, UniProt P62136); assay: Disruption of the interaction between PP1 and Inhibitor 2; assay type: biochemical; conditions: for EC50 of the disruption of the interaction between PP1 and Inhibitor 2: starting at 50% inhibition of PP1 with I2, DiFMUP as substrate; for activity in disrupting PP1:I2 (in words): in vitro, Table 1 conditions; for PP1 activity reached (efficacy): maximum of dose-response, around 50% starting inhibition (Supp. Fig. 2E, F)
HeLa cells = assay: Calcium release assay, Fluo-4 imaging in intact HeLa cells; assay type: cell-based; conditions: Fluo-4, Ca^2+-containing imaging buffer
Method in brief: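 HeLa Kyoto cells were grown in low-glucose DMEM with 10% FBS, penicillin/streptomycin and L-glutamine at 37 °C, 5% CO₂, then seeded in chamber slides the day before imaging (~80% confluent). Cells were loaded with 0.5 μM Fluo-4 in HEPES pH 7.4 imaging buffer containing 1.2 mM CaCl₂ for 30 min at rt, then washed. Confocal imaging used ex 488/em 516 nm: 2 min baseline, then 30 min after compound addition. Buffer and a PP1-disrupting peptide served as controls. Responding cells were counted.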

PP1 by I2 = conditions: starting inhibition of PP1 by I2 of 50%; cited from earlier work

Chain of PP1 and Inhibitor 2 (P62136 whole entry): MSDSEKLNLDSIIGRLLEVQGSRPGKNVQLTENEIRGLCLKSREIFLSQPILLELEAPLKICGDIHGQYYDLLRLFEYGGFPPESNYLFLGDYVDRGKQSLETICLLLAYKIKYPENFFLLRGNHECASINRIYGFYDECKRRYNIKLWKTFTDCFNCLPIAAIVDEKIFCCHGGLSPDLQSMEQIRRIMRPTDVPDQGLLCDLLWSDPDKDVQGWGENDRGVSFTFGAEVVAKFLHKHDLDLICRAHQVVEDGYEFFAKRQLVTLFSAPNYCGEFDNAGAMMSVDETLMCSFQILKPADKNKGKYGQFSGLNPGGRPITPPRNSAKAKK
Chain of PP1 (P62136 whole entry): as above

CC(C)[C@H](NC(=O)[C@@H](N)CCCNC(=N)N)C(=O)N[C@H](C(=O)N[C@@H](Cc1ccccc1)C(=O)O)[C@@H](C)O [Compound 1, RVTF] (H-RVTF-OH)
IC50 (PP1): 124 µM

CC[C@H](C)[C@H](NC(=O)[C@@H](N)CCCNC(=N)N)C(=O)N[C@H](C(=O)N[C@@H](Cc1ccccc1)C(=O)O)[C@@H](C)O [Compound 3, RITF] (H-RITF-OH)
EC50 of the disruption of the interaction between PP1 and Inhibitor 2 (PP1 and Inhibitor 2): Slightly active at 500 μM

CC(C)C[C@H](NC(=O)[C@@H](N)CCCNC(=N)N)C(=O)N[C@H](C(=O)N[C@@H](Cc1ccccc1)C(=O)O)[C@@H](C)O [Compound 4, RLTF] (H-RLTF-OH)
EC50 of the disruption of the interaction between PP1 and Inhibitor 2 (PP1 and Inhibitor 2): Slightly active at 500 μM

CC(C)[C@H](NC(=O)[C@@H](N)CCCNC(=N)N)C(=O)NCC(=O)N[C@@H](Cc1ccccc1)C(=O)O [Compound 6, RVGF] (H-RVGF-OH)
EC50 of the disruption of the interaction between PP1 and Inhibitor 2 (PP1 and Inhibitor 2): Slightly active at 500 μM

CC(C)[C@H](NC(=O)[C@@H](NC(=O)[C@@H](N)CCCNC(=N)N)C(C)C)C(=O)N[C@@H](Cc1ccccc1)C(=O)O [Compound 7, RVVF] (H-RVVF-OH)
EC50 of the disruption of the interaction between PP1 and Inhibitor 2 (PP1 and Inhibitor 2): Slightly active at 500 μM

CC(C)[C@H](NC(=O)[C@@H](N)CCCNC(=N)N)C(=O)N[C@@H](CCC(=O)O)C(=O)N[C@@H](Cc1ccccc1)C(=O)O [Compound 13, RVEF] (H-RVEF-OH)
EC50 of the disruption of the interaction between PP1 and Inhibitor 2 (PP1 and Inhibitor 2): Slightly active at 500 μM

CC(C)[C@H](NC(=O)[C@@H](NC(=O)[C@@H](N)Cc1ccccc1)[C@@H](C)O)C(=O)N[C@@H](CCCNC(=N)N)C(=O)O [Compound 25, FTVR] (H-FTVR-OH)
activity in disrupting PP1:I2 (in words) (PP1 and Inhibitor 2): inactive

CC(C)[C@@H](NC(=O)[C@@H](Cc1c[nH]cn1)NC(=O)[C@H](N)Cc1ccccc1)C(=O)N[C@H](CCCNC(=N)N)C(=O)O [Compound 27, dFdHdVdR]
EC50 of the disruption of the interaction between PP1 and Inhibitor 2 (PP1 and Inhibitor 2): Slightly active at 500 μM

CC(=O)N[C@@H](CCCNC(=N)N)C(=O)N[C@H](C(=O)N[C@H](C(=O)N[C@@H](Cc1ccccc1)C(=O)O)[C@@H](C)O)C(C)C [Compound 28, Ac-RVTF] (Ac-RVTF-OH)
activity in disrupting PP1:I2 (in words) (PP1 and Inhibitor 2): inactive

CC(C)[C@H](NC(=O)[C@H](CCCNC(=N)N)NC(=O)[C@@H](N)CCCCN)C(=O)N[C@@H](Cc1c[nH]cn1)C(=O)N[C@@H](Cc1cccc2ccccc12)C(N)=O [Compound 48, KRVH-(1-NaI)-NH2] (H-KRVH[1Nal]-NH2)
PP1 activity reached (efficacy) (PP1 and Inhibitor 2): around 80%

CC(C)[C@H](NC(=O)[C@H](CCCNC(=N)N)NC(=O)[C@@H](N)CCCCN)C(=O)N[C@@H](Cc1c[nH]cn1)C(=O)N[C@@H](Cc1ccc2ccccc2c1)C(N)=O [Compound 49, KRVH-(2-NaI)-NH2] (H-KRVH[2Nal]-NH2)
PP1 activity reached (efficacy) (PP1 and Inhibitor 2): around 80%

Ac-KRVHF-NH2 [Compound 34, Ac-KRVHF-NH2]
calcium spiking in living HeLa cells (in words) (HeLa cells): inactive

RKIQFT
EC50 (PP1 by I2): 54 µM

Source: article PMC7613447 (Bioorganic & medicinal chemistry, 2022)
